The text below walks through data of ChEMBL document CHEMBL4196155 (J Med Chem, 2018).

Experiment [1] has as its target T1, Melatonin receptor type 1B (Homo sapiens) (UniProt P49286).
T1 sequence (whole entry): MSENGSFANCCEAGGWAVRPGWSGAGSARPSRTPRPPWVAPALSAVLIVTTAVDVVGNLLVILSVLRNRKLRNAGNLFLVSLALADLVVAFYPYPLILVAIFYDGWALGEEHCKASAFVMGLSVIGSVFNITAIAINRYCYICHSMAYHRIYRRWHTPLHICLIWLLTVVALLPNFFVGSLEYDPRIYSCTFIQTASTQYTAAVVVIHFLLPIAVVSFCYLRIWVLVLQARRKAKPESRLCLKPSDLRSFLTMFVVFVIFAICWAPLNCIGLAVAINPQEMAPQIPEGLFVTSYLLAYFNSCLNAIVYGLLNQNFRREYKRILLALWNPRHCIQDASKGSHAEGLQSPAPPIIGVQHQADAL
Nature of the experiment: Intrinsic agonist activity at human MT2 receptor expressed in […] NIH/3T3 cell membranes assessed as induction of G protein activation incubated for 30 mins by [35S]GTPgammaS binding assay relative to melatonin. The experiment is classed as functional. In outline:
(§1)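 NIH3T3 membranes bearing cloned human MT1 or MT2 (15–25 μg protein) incubated 30 min at 30 °C with [35S]GTPγS 0.3–0.5 nM, GDP 50 μM, NaCl 100 mM, MgCl2 3 mM. […] Maximal stimulation above basal was divided by that of 100 nM MLT in the same experiment. Run in triplicate.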

The target of experiment [2] is T2, Melatonin receptor type 1A (Homo sapiens, UniProt P48039). Nature of the experiment: Intrinsic agonist activity at human MT1 receptor expressed in […] NIH/3T3 cell membranes assessed as induction of G protein activation incubated for 30 mins by [35S]GTPgammaS binding assay relative to melatonin. The class given is functional. The method in brief: as §1
Experiment [3] addresses T2, Melatonin receptor type 1A. Kind of experiment: biochemical.
The subject of experiment [4] is Oryctolagus cuniculus. Nature of the experiment: Reduction in hypertonic saline solution-induced elevated intraocular pressure in New Zealand White rabbit at 1 mM dosed topically before hypertonic saline solution injection measured after 240 mins. The experiment is classed as functional, organism-based. In outline:
(§2)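 Male SPF New Zealand albino rabbits, 2–2.5 kg, four per compound. 0.05 mL of 1 mM solution in 0.9% NaCl, 0.1% DMSO, 0.1% EtOH was dropped into one eye, vehicle into the other, before intravitreal 0.1 mL 5% hypertonic saline. IOP was read by tonometry after oxybuprocaine 0.2% once the rise had stabilised at 30–40 mm Hg, then after treatment. Analysis by 2-way ANOVA with Bonferroni.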

Experiment [5] relates to Oryctolagus cuniculus. Kind of experiment: Reduction in hypertonic saline solution-induced elevated intraocular pressure in New Zealand White rabbit at 1 mM dosed topically before hypertonic saline solution injection measured after 120 mins. The class given is functional, organism-based. In outline: as §2
Experiment [6] has as its system Oryctolagus cuniculus. Kind of experiment: Reduction in hypertonic saline solution-induced elevated intraocular pressure in New Zealand White rabbit at 1 mM dosed topically before hypertonic saline solution injection measured after 60 mins. The class given is functional, organism-based. The method in brief: as §2
Experiment [7] addresses T3, Fatty-acid amide hydrolase 1 (Rattus norvegicus, UniProt P97612).
T3 sequence (P97612 whole entry): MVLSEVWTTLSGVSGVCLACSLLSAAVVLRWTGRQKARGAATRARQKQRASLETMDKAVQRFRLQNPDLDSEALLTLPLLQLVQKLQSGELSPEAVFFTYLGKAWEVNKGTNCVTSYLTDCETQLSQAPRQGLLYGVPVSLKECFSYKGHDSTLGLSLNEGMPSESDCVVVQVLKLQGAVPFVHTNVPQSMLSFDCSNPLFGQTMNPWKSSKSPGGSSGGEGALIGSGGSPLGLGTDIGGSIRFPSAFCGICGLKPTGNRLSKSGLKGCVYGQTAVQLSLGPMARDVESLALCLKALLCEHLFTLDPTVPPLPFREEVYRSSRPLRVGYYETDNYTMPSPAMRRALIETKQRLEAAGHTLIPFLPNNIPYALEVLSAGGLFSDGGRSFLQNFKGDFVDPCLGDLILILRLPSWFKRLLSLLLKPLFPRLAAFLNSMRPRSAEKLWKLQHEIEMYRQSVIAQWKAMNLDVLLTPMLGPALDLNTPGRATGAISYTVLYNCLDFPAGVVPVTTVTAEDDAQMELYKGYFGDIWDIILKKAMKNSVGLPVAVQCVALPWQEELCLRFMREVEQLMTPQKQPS
Nature of the experiment: Inhibition of FAAH1 in Wistar rat brain homogenates using [3H]anandamide as substrate incubated for 30 mins by liquid scintillation counting method. The method in brief: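 Wistar rat brain homogenised in ice-cold Tris 50 mM pH 7.5 with 0.32 M sucrose, spun 1,000 × g 10 min at 4 °C; supernatant used. Homogenate (50 μg protein) incubated 30 min at 37 °C in Tris 50 mM pH 7.5, 0.05% fatty-acid-free BSA, 10 μM anandamide plus [3H]anandamide (20,000 cpm), varying compound concentrations, final DMSO 1%. Stopped with CHCl3/MeOH 1:1; aqueous [3H]ethanolamine counted. IC50 from at least two determinations.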

For experiment [8], the target named is T4, Melatonin receptor type 1B (Homo sapiens, UniProt P49286).
T4 sequence (P49286 whole entry): T1 sequence (whole entry)
Kind of experiment: biochemical.

Active and inactive are the calls of the source. No cut-off for these calls is given here.

T2 sequence (P48039 whole entry): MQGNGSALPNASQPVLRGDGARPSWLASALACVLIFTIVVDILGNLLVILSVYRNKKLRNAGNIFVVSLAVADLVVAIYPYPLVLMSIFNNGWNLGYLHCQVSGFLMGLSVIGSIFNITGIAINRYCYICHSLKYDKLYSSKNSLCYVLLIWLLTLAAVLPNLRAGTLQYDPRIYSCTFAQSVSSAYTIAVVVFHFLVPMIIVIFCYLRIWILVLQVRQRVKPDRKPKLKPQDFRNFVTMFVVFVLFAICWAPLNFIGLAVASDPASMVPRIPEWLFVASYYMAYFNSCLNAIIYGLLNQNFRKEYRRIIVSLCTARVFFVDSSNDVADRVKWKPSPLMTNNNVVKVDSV

In the case of `CC(=O)NCCc1c[nH]c2ccc(OCCCCCCCCNC(=O)Oc3cccc(-c4ccccc4)c3)cc12`, the Intrinsic activity worked out at 0.53 in experiment [1] and 0.73 in experiment [2]. Moreover, the Ki in experiment [3] is 0.0049 µM; in experiment [8], 0.00631 µM. The outcome with Oryctolagus cuniculus [4] and with Oryctolagus cuniculus [5] was inactive. In the experiment with Oryctolagus cuniculus [6], the result was Active. In experiment [7], this compound returned an IC50 of 0.004 µM.
With `CC(=O)NCCN(C)c1cccc(OCCCCCCNC(=O)Oc2cccc(-c3cccc(C(N)=O)c3)c2)c1`, the Intrinsic activity is 1.01 in experiment [1] and 0.79 in experiment [2]. The inhibition constant Ki in experiment [3] was 0.0389 µM; in experiment [8], 0.0155 µM. Moreover, the outcome with Oryctolagus cuniculus [5] was Active. Also, the outcome in the experiment on Oryctolagus cuniculus [6] was inactive. Also, the IC50 in experiment [7] stood at 0.00043 µM.
`CC(=O)NCCN(C)c1cccc(OCCCCCCN)c1`: the Intrinsic activity in experiment [1] amounted to 0.08; in experiment [2], 0.34. Also, the Ki in experiment [3] was 0.447 µM; in experiment [8], 0.398 µM.
Take `CC(=O)NCCN(C)c1cccc(OCCCCCCCCNC(=O)Oc2cccc(-c3ccccc3)c2)c1`: the Intrinsic activity in experiment [1] stood at 0.96; in experiment [2] it was 0.85. Moreover, the Ki in experiment [3] is 0.0316 µM; in experiment [8] it was 0.0324 µM. In addition, in the experiment with Oryctolagus cuniculus [5], the outcome was Active. In the experiment on Oryctolagus cuniculus [6], the outcome was inactive. Besides, in experiment [7], half-maximal inhibition (IC50) required 0.00063 µM.
For `CC(=O)NCCN(C)c1cccc(OCCCCOc2cccc(O)c2)c1`, the values for the Intrinsic activity in experiment [1] and in experiment [2] were 0.18 and 0.27, respectively. For the same compound, the figures for the Ki in experiment [3] and in experiment [8] were 0.186 µM and 0.603 µM, respectively.
Regarding `CC(=O)NCCN(C)c1cccc(OCCCCCCOc2cccc(OC(=O)NC3CCCCC3)c2)c1`, the Intrinsic activity in experiment [1] and in experiment [2] was 0.71 each time. The Ki in experiment [3] was 0.0275 µM; in experiment [8], 0.295 µM. Further, the IC50 in experiment [7] was determined as 0.197 µM.
As to `NC(=O)c1cccc(-c2cccc(OC(=O)NC3CCCCC3)c2)c1`, the result with Oryctolagus cuniculus [5] was inactive. Further, in the experiment with Oryctolagus cuniculus [6], the outcome was Active.
For the compound `CC(=O)NCCN(C)c1cccc(OCCCCCCNC(=O)Oc2cccc(-c3cccc(O)c3)c2)c1`, the results for the Intrinsic activity in experiment [1] and in experiment [2] were 0.94 and 0.89, respectively. Moreover, the Ki was 0.0295 µM in experiment [3] and 0.0269 µM in experiment [8]. In the experiment with Oryctolagus cuniculus [5], the outcome was Active. Further, the outcome with Oryctolagus cuniculus [6] was inactive. The midpoint of inhibition in experiment [7], the IC50, lay at 0.00036 µM.
On to `COc1ccc2[nH]cc(CCNC(C)=O)c2c1`, for which, in the experiment with Oryctolagus cuniculus [5], the outcome was inactive. Moreover, the outcome in the experiment on Oryctolagus cuniculus [6] was Active.
In the case of `CCC(=O)NCCN(C)c1cccc(OCCCCCCNC(=O)Oc2cccc(-c3ccccc3)c2)c1`, the Intrinsic activity in experiment [1] stood at 0.88; in experiment [2] it was 0.77. The inhibition constant (Ki) in experiment [3] is 0.0162 µM; in experiment [8], 0.0191 µM. This compound had an IC50 in experiment [7] of 0.00307 µM.
`CC(=O)NCCN(C)c1cccc(OCCCCOc2cccc(OC(=O)NC3CCCCC3)c2)c1`: the Intrinsic activity in experiment [1] was found to be 0.05; in experiment [2], 0.07. Further, the Ki in experiment [3] is 0.0347 µM; in experiment [8], 0.0537 µM. Besides, 0.184 µM corresponded to half-maximal inhibition in experiment [7] (IC50).
As for `CC(=O)NCCN(C)c1cccc(OCCCCNC(=O)Oc2cccc(-c3ccccc3)c2)c1`, the Intrinsic activity was found to be 0.39 in experiment [1] and 0.64 in experiment [2]. Moreover, the Ki is 0.0129 µM in experiment [3] and 0.0447 µM in experiment [8]. In experiment [7], 0.00145 µM corresponded to half-maximal inhibition (IC50).
Regarding `CC(=O)NCCN(C)c1cccc(OCCCCCCOc2cccc(O)c2)c1`, the Intrinsic activity came out at 0.57 in experiment [1] and 0.62 in experiment [2]. Also, the inhibition constant (Ki) was 0.0589 µM in experiment [3] and 0.331 µM in experiment [8].
For `CC(=O)NCCN(C)c1cccc(OCCCCN)c1`, in that order: 0.35, 0.32, 3.09 µM and 12.9 µM.
With `CC(=O)NCCN(C)c1cccc(OCCCCCCNC(=O)Oc2cccc(-c3ccccc3)c2)c1`, the values for the Intrinsic activity in experiment [1] and in experiment [2] were 0.75 and 0.7, respectively. Further, the figures for the Ki in experiment [3] and in experiment [8] were 0.0214 µM and 0.0331 µM, respectively. In experiment [7], the IC50 is 0.00134 µM.
For `CC(=O)NCCc1c[nH]c2ccc(OCCCCCCNC(=O)Oc3cccc(-c4ccccc4)c3)cc12`, the Intrinsic activity in experiment [1] turned out to be 1.02; in experiment [2] it was 0.73. For the same compound, the inhibitory constant (Ki) in experiment [3] was 0.00603 µM; in experiment [8], 0.00457 µM. Moreover, the outcome with Oryctolagus cuniculus [4] and in the experiment with Oryctolagus cuniculus [5] was inactive. Moreover, in the experiment on Oryctolagus cuniculus [6], the outcome was Active. In experiment [7], this compound gave an IC50 of 0.00238 µM.
For `CC(=O)NCCc1c(Br)[nH]c2ccc(OCCCCCCNC(=O)Oc3cccc(-c4ccccc4)c3)cc12`, the Intrinsic activity in experiment [1] came to 0.97; in experiment [2] it was 0.73. The Ki in experiment [3] is 0.000776 µM; in experiment [8] it was 0.0017 µM. In addition, the result in the experiment with Oryctolagus cuniculus [4] and in the experiment on Oryctolagus cuniculus [5] was Active. For the same compound, 0.00085 µM corresponded to half-maximal inhibition in experiment [7] (IC50).
